# System: U2OS
# Assay: Multiplex assay against U2OS
# Type: toxicity, cell-based
# Conditions: human
# Summary of the method: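 Cells stained live at seeding with Hoechst33342, BioTracker Green Microtubule Cytoskeleton Dye, MitoTracker Red and Annexin V Alexa Fluor 680 were imaged on a CQ1 microscope at 37°C and 5% CO2 after compound addition. Their classification by CellPathfinder machine-learning gating ran from Hoechst high-intensity objects versus normal cells, to healthy, pyknosed or fragmented nuclei among normal cells, to mitotic or apoptotic among pyknosed cells. Tubulin, mitochondrial-mass and membrane-permeability phenotypes are per cents of healthy-nucleus cells.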
# [1] = 12 h, 1 µM, compound concentration 1 uM, replicate 1
# [2] = 12 h, 1 µM, compound concentration 1 uM, replicate 2
# [3] = 12 h, 10 µM, compound concentration 10 uM, replicate 1
# [4] = 12 h, 10 µM, compound concentration 10 uM, replicate 2
# [5] = 24 h, 1 µM, compound concentration 1 uM, replicate 1
# [6] = 24 h, 1 µM, compound concentration 1 uM, replicate 2
# [7] = 24 h, 10 µM, compound concentration 10 uM, replicate 1
# [8] = 24 h, 10 µM, compound concentration 10 uM, replicate 2
# [9] = 48 h, 1 µM, compound concentration 1 uM, replicate 1
# [10] = 48 h, 1 µM, compound concentration 1 uM, replicate 2
# [11] = 48 h, 10 µM, compound concentration 10 uM, replicate 1
# [12] = 48 h, 10 µM, compound concentration 10 uM, replicate 2
structure (smiles),measurement,setting,value
O=C1N/C(=N/c2ccccc2F)S/C1=C\c1ccc(C(=O)O)cc1,Population Apoptotic (%),[1],33%
same,Population Fragmented Nuclei (%),[1],8%
same,Population Healthy Nuclei (%),[1],85%
same,Population Hoechst High Intensity Objects (%),[1],9%
same,Population Membrane Permeable-Phenotype (%),[1],6%
same,Population Mitochondria Different-Phenotype (%),[1],10%
same,Population Mitotic Cells (%),[1],66%
same,Population Normal (%),[1],90%
same,Population Pyknosed Nuclei (%),[1],5%
same,Population Tubulin-Different-Phenotype (%),[1],7%
same,Total Cell Count,[1],130
same,Population Apoptotic (%),[2],0%
same,Population Fragmented Nuclei (%),[2],3%
same,Population Healthy Nuclei (%),[2],92%
same,Population Hoechst High Intensity Objects (%),[2],8%
same,Population Mitochondria Different-Phenotype (%),[2],16%
same,Population Mitotic Cells (%),[2],100%
same,Population Normal (%),[2],91%
same,Population Pyknosed Nuclei (%),[2],3%
same,Population Tubulin-Different-Phenotype (%),[2],24%
same,Total Cell Count,[2],66
same,Population Apoptotic (%),[3],25%
same,Population Fragmented Nuclei (%),[3],8%
same,Population Healthy Nuclei (%),[3],82%
same,Population Hoechst High Intensity Objects (%),[3],5%
same,Population Membrane Permeable-Phenotype (%),[3],6%
same,Population Mitochondria Different-Phenotype (%),[3],15%
same,Population Mitotic Cells (%),[3],75%
same,Population Normal (%),[3],94%
same,Population Pyknosed Nuclei (%),[3],8%
same,Population Tubulin-Different-Phenotype (%),[3],8%
same,Total Cell Count,[3],175
same,Population Apoptotic (%),[4],44%
same,Population Fragmented Nuclei (%),[4],4%
same,Population Healthy Nuclei (%),[4],81%
same,Population Hoechst High Intensity Objects (%),[4],8%
same,Population Membrane Permeable-Phenotype (%),[4],1%
same,Population Mitochondria Different-Phenotype (%),[4],9%
same,Population Mitotic Cells (%),[4],55%
same,Population Normal (%),[4],91%
same,Population Pyknosed Nuclei (%),[4],14%
same,Population Tubulin-Different-Phenotype (%),[4],9%
same,Total Cell Count,[4],59
same,Population Apoptotic (%),[5],33%
same,Population Fragmented Nuclei (%),[5],9%
same,Population Healthy Nuclei (%),[5],81%
same,Population Membrane Permeable-Phenotype (%),[5],4%
same,Population Mitochondria Different-Phenotype (%),[5],6%
same,Population Mitotic Cells (%),[5],66%
same,Population Pyknosed Nuclei (%),[5],8%
same,Population Tubulin-Different-Phenotype (%),[5],4%
same,Total Cell Count,[5],131
same,Population Apoptotic (%),[6],0%
same,Population Fragmented Nuclei (%),[6],7%
same,Population Healthy Nuclei (%),[6],85%
same,Population Hoechst High Intensity Objects (%),[6],5%
same,Population Membrane Permeable-Phenotype (%),[6],5%
same,Population Mitochondria Different-Phenotype (%),[6],10%
same,Population Mitotic Cells (%),[6],100%
same,Population Normal (%),[6],94%
same,Population Pyknosed Nuclei (%),[6],7%
same,Population Tubulin-Different-Phenotype (%),[6],23%
same,Total Cell Count,[6],69
same,Population Apoptotic (%),[7],20%
same,Population Fragmented Nuclei (%),[7],6%
same,Population Healthy Nuclei (%),[7],85%
same,Population Hoechst High Intensity Objects (%),[7],3%
same,Population Membrane Permeable-Phenotype (%),[7],4%
same,Population Mitochondria Different-Phenotype (%),[7],10%
same,Population Mitotic Cells (%),[7],80%
same,Population Normal (%),[7],96%
same,Population Pyknosed Nuclei (%),[7],8%
same,Population Tubulin-Different-Phenotype (%),[7],5%
same,Total Cell Count,[7],234
same,Population Apoptotic (%),[8],60%
same,Population Fragmented Nuclei (%),[8],5%
same,Population Healthy Nuclei (%),[8],88%
same,Population Hoechst High Intensity Objects (%),[8],5%
same,Population Membrane Permeable-Phenotype (%),[8],2%
same,Population Mitochondria Different-Phenotype (%),[8],6%
same,Population Mitotic Cells (%),[8],40%
same,Population Normal (%),[8],94%
same,Population Pyknosed Nuclei (%),[8],5%
same,Population Tubulin-Different-Phenotype (%),[8],16%
same,Total Cell Count,[8],73
same,Population Apoptotic (%),[9],27%
same,Population Healthy Nuclei (%),[9],86%
same,Population Hoechst High Intensity Objects (%),[9],1%
same,Population Membrane Permeable-Phenotype (%),[9],1%
same,Population Mitochondria Different-Phenotype (%),[9],14%
same,Population Mitotic Cells (%),[9],72%
same,Population Normal (%),[9],98%
same,Population Pyknosed Nuclei (%),[9],6%
same,Population Tubulin-Different-Phenotype (%),[9],6%
same,Total Cell Count,[9],134
same,Population Apoptotic (%),[10],0%
same,Population Fragmented Nuclei (%),[10],6%
same,Population Healthy Nuclei (%),[10],92%
same,Population Hoechst High Intensity Objects (%),[10],5%
same,Population Membrane Permeable-Phenotype (%),[10],7%
same,Population Mitochondria Different-Phenotype (%),[10],16%
same,Population Mitotic Cells (%),[10],100%
same,Population Normal (%),[10],94%
same,Population Pyknosed Nuclei (%),[10],1%
same,Population Tubulin-Different-Phenotype (%),[10],23%
same,Total Cell Count,[10],76
same,Population Apoptotic (%),[11],21%
same,Population Healthy Nuclei (%),[11],90%
same,Population Membrane Permeable-Phenotype (%),[11],2%
same,Population Mitochondria Different-Phenotype (%),[11],14%
same,Population Mitotic Cells (%),[11],78%
same,Population Pyknosed Nuclei (%),[11],5%
same,Population Tubulin-Different-Phenotype (%),[11],5%
same,Total Cell Count,[11],338
same,Population Apoptotic (%),[12],22%
same,Population Fragmented Nuclei (%),[12],4%
same,Population Healthy Nuclei (%),[12],83%
same,Population Hoechst High Intensity Objects (%),[12],2%
same,Population Membrane Permeable-Phenotype (%),[12],6%
same,Population Mitochondria Different-Phenotype (%),[12],9%
same,Population Mitotic Cells (%),[12],77%
same,Population Normal (%),[12],97%
same,Population Pyknosed Nuclei (%),[12],12%
same,Population Tubulin-Different-Phenotype (%),[12],22%
same,Total Cell Count,[12],105

# — ChEMBL document CHEMBL4689842, “EUbOPEN Chemogenomics Library wave 1” (2021)
